Consider seven molecules from ChEMBL document CHEMBL3217723, “Optimizing PK properties of cyclic peptides: the effect of side chain substitutions on permeability and clearance()” (Medchemcomm, 2012).

Where a SMILES comes first, the peptide text is derived from it. [ ]: non-standard residue; d: D form. The star is where a group is joined. NMeY = CN[C@@H](Cc1ccc(O)cc1)C(=O)O; NMeF = CN[C@@H](Cc1ccccc1)C(=O)O; NMeI = CC[C@H](C)[C@H](NC)C(=O)O; NMeD = CN[C@@H](CC(=O)O)C(=O)O; NMeL = CN[C@@H](CC(C)C)C(=O)O; dNMeL = CN[C@H](CC(C)C)C(=O)O; NMeS = CN[C@@H](CO)C(=O)O; Morpholide = C1CN(*)CCO1; Piperidide = C1CCN(*)CC1

Series [1] can be described thus: Terminal elimination half life in Wistar-Han rat at 1 mg/kg, iv. More on the design: dose 1 mg/kg, route intravenous. To be noted: in vivo, read-out: beta t1/2 (converted). It is filed as ADME, organism-based.
The nature of series [2]: Oral bioavailability in male Wistar-Han rat assessed as dose escapes hepatic metabolism. It counts as ADME, organism-based. To be noted: in vivo.
Series [3] can be described thus: Oral bioavailability in male Wistar-Han rat assessed as fraction of absorbed dose. It is filed as ADME, organism-based. To be noted: in vivo, read-out: Fabs.
Series [4] can be described thus: Lipophilicity, log D of the compound at pH 7.4 by shake-flask method. It counts as physicochemical. To be noted: buffer.
Series [5] is described as follows: Terminal elimination half life in Wistar-Han rat at 5 mg/kg, po. More on the design: dose 5 mg/kg, route oral. It is filed as ADME, organism-based. To be noted: in vivo, read-out: beta t1/2 (converted). The essentials: (§1)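 Male Wistar-Hannover rats (230–250 g, n = 3), jugular-cannulated, were fasted overnight and dosed by oral gavage. Vehicle depended on compound: SEDDS/water or propylene glycol/sodium phosphate pH 7.4. Blood was collected at 0.083–24 h into K2EDTA and the plasma analyzed by LC-MS/MS. Terminal half-life came from the non-compartmental ln-concentration slope.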

A short description of series [6]: Intrinsic clearance in human liver microsomes by LC-MS/MS analysis. It is filed as ADME. To be noted: read-out: CLH. The method in brief: (§2)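 Compound at 1 µM with liver microsomes (CYP 0.25 µM) in 0.1 M potassium phosphate, pH 7.4, at 37 °C. Final solvent was 0.975% acetonitrile and 0.025% DMSO. Mix prewarmed 5 min, then started with 1.3 mM NADPH; no-NADPH controls were run. Sampled at 0–60 min into acetonitrile and followed by LC-MS/MS for substrate loss. T1/2 was scaled to CLint by the well-stirred model.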

Series [7] can be described thus: AUC (0 to infinity) in male Wistar-Han rat at 1 mg/kg, iv. It is filed as ADME, organism-based. More on the design: time infinity, dose 1 mg/kg, route intravenous. To be noted: plasma.
Series [8] in a line: Apparent permeability from apical to basolateral side in human Caco2 cells by LC-MS/MS analysis. It counts as ADME, cell-based. To be noted: Caco-2. (Caco-2 cells form a polarised layer with tight junctions and transporters.)
Series [9] in a line: Volume of distribution at steady state in male Wistar-Han rat at 1 mg/kg, iv. To be noted: in vivo, read-out: Vdss. It counts as ADME, organism-based. Further details: dose 1 mg/kg, route intravenous.
The nature of series [10]: AUC (0 to infinity) in male Wistar-Han rat at 5 mg/kg, po. To be noted: plasma. It counts as ADME, organism-based. More on the design: time infinity, dose 5 mg/kg, route oral. The method in brief: (§3)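 Jugular vein-cannulated male Wistar-Hannover rats (230-250 g), n = 3, fasted overnight and fed after the 4 h sample; oral dosing in the i.v. formulations, except the SEDDS formulation used 90% water. Serial blood 0.083–24 h, K2EDTA plasma, LC-MS/MS against standard curve; non-compartmental AUC0-∞ by linear trapezoid rule.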

The nature of series [11]: Intrinsic clearance in rat liver microsomes by LC-MS/MS analysis. It counts as ADME. To be noted: read-out: CLH. The essentials:
as §2
(In general: Liver microsomes are a subcellular fraction often used to study metabolism.)

A short description of series [12]: Oral bioavailability in male Wistar-Han rat at 5 mg/kg. It is filed as ADME, organism-based. To be noted: in vivo. The essentials: (§4)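 Male Wistar-Hannover rats (230-250 g, cannulated; n = 3) fasted overnight, fed after the 4 h sample, and dosed orally in the i.v. formulations or 10% SEDDS:90% water. Serial blood sampled 0.083–24 h into K2EDTA. Plasma measured by LC-MS/MS against a standard curve. Cmax and Tmax read from individual profiles; F = oral AUC0-∞ relative to i.v. AUC0-∞.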

A short description of series [13]: Plasma clearance in male Wistar-Han rat at 1 mg/kg, iv. It is filed as ADME, organism-based. Further details: dose 1 mg/kg, route intravenous.
The nature of series [14]: Cmax in male Wistar-Han rat at 5 mg/kg, po. It is filed as ADME, organism-based. Further details: dose 5 mg/kg, route oral. To be noted: in vivo. The essentials: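 Jugular vein-cannulated male Wistar-Hannover rats (230-250 g), n = 3, fasted overnight and fed after the 4 h sample. Single oral dose in compound-specific vehicles (10% SEDDS:90% water, or propylene glycol with 20 mM sodium phosphate pH 7.4). Serial blood at 0.083–24 h into K2EDTA. Plasma protein-precipitated with internal standard and analysed by LC-MS/MS. Cmax read directly from individual concentration–time curves.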

A short description of series [15]: Terminal elimination half life in Wistar-Han rat at 10 mg/kg, po. It counts as ADME, organism-based. Further details: dose 10 mg/kg, route oral. To be noted: in vivo, read-out: beta t1/2 (converted). The method in brief:
as §1

Series [16] can be described thus: Tmax in male Wistar-Han rat at 10 mg/kg, po. It is filed as ADME, organism-based. Further details: dose 10 mg/kg, route oral. To be noted: in vivo.
Series [17] can be described thus: AUC (0 to infinity) in male Wistar-Han rat at 1.48 mg/kg, iv. It is filed as ADME, organism-based. To be noted: plasma. More on the design: time infinity, dose 1.48 mg/kg, route intravenous. The method in brief:
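Jugular vein-cannulated male Wistar-Hannover rats (230-250 g), n = 3, fed ad libitum; 30 s tail-vein injection in 10% SEDDS:90% sterile dextrose, 1:1 propylene glycol:20 mM sodium phosphate (pH 7.4), or 10% propylene glycol:90% 20 mM sodium phosphate (pH 7.4). Blood via cannula to 24 h, K2EDTA plasma, LC-MS/MS against standard curve; non-compartmental AUC0-∞ by linear trapezoid rule.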

Series [18] can be described thus: AUC (0 to infinity) in male Wistar-Han rat at 10 mg/kg, po. It is filed as ADME, organism-based. Further details: time infinity, dose 10 mg/kg, route oral. To be noted: plasma. The essentials:
as §3

Series [19] in a line: Cmax in male Wistar-Han rat at 10 mg/kg, po. To be noted: in vivo. More on the design: dose 10 mg/kg, route oral. It is filed as ADME, organism-based.
Series [20] can be described thus: Terminal elimination half life in Wistar-Han rat at 1.48 mg/kg, iv. It counts as ADME, organism-based. Further details: dose 1.48 mg/kg, route intravenous. To be noted: in vivo, read-out: beta t1/2 (converted). The essentials:
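Jugular vein-cannulated male Wistar-Hannover rats (230–250 g, n = 3) received a tail-vein bolus over 30 s. Vehicle depended on compound: SEDDS/dextrose or propylene glycol/20 mM sodium phosphate pH 7.4. Blood was drawn at 0.03–24 h into K2EDTA and the plasma analyzed by LC-MS/MS. Non-compartmental analysis gave T1/2 = 0.693/|terminal ln-slope|.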

Series [21] can be described thus: Drug excretion in male Wistar-Han rat urine. To be noted: read-out: Drug excretion. It counts as ADME.
Series [22] in a line: Plasma clearance in male Wistar-Han rat at 1.48 mg/kg, iv. More on the design: dose 1.48 mg/kg, route intravenous. It is filed as ADME, organism-based. The essentials:
(§5)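 Jugular vein-cannulated male Wistar-Hannover rats (230-250 g; n = 3) given a 30 s tail-vein bolus in SEDDS/dextrose or propylene glycol/20 mM sodium phosphate (pH 7.4) vehicles. Blood sampled 0.03–24 h via cannula into K2EDTA. Plasma proteins precipitated, LC-MS/MS. Non-compartmental: CLp = dose/AUC0-∞ (linear trapezoid); Vdss; T1/2 = 0.693/terminal log-linear slope.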

Series [23] can be described thus: Volume of distribution at steady state in male Wistar-Han rat at 1.48 mg/kg, iv. It counts as ADME, organism-based. To be noted: in vivo, read-out: Vdss. More on the design: dose 1.48 mg/kg, route intravenous. The essentials: as §5
Series [24] is described as follows: Oral bioavailability in male Wistar-Han rat at 10 mg/kg. It is filed as ADME, organism-based. To be noted: in vivo. The method in brief:
as §4

As usually defined, the logD is the decadic logarithm of the distribution of all forms, ionised or not, between an organic phase and buffer at a given pH. A high value points to a more lipophilic compound. By AUC(0-inf) is commonly meant total exposure, with the tail of the curve extrapolated. Low readings indicate less exposure, high ones more exposure. By Papp A→B is commonly meant how fast a substance crosses the layer from the apical side. The bioavailability is dose-corrected exposure relative to a reference, in per cent. A high value points to good availability. For orientation: clearance means the rate of elimination divided by the concentration. Read a low clearance as a low capacity for elimination. By Cmax is commonly meant the peak of the concentration-time curve. As for `CC(C)C[C@@H]1NC(=O)[C@H](Cc2ccc(O)cc2)N(C)C(=O)[C@H]2CCCN2C(=O)[C@H](CC(C)C)NC(=O)[C@H](CO)N(C)C(=O)[C@@H](CC(C)C)N(C)C1=O` (cyclo(L[dNMeL][NMeS]L[dP][NMeY])), the half-life was 1.46 h in [1] and 2.82 h in [5]. In addition, in series [2], the Fh is 14%. In series [3], the Fa is 14.5%. Besides, the logD in series [4] worked out at 2.61. Also, the CLint scaled in series [6] is 80 mL/min/kg; in [11] it was 96 mL/min/kg. Besides, the AUC(0-inf) in series [7] turned out to be 282 ng·h/mL; in series [10] it was 42.3 ng·h/mL. Further, the Papp A→B in series [8] came to 3.3 ×10⁻⁶ cm/s. The Vd in [9] turned out to be 4.3 L/kg. Further, in series [12], the bioavailability stood at 2.03%. In [13], the clearance came to 60.4 mL/min/kg. In addition, the Cmax in series [14] amounted to 9.86 ng/mL.

The term Tmax denotes the time from dosing to the highest level. Take `CC(C)C[C@@H]1NC(=O)[C@H](Cc2ccc(O)cc2)N(C)C(=O)[C@H]2CCCN2C(=O)[C@H](CC(C)C)NC(=O)[C@H](CC(=O)O)N(C)C(=O)[C@@H](CC(C)C)N(C)C1=O` (cyclo(L[dNMeL][NMeD]L[dP][NMeY])): the half-life was 4.73 h in series [15] and 0.358 h in series [20]. Further, the logD in series [4] was found to be 0.477. Besides, the Tmax in [16] amounted to 0.78 h. Besides, the results for the AUC(0-inf) in series [17] and in [18] were 441 ng·h/mL and 18.7 ng·h/mL, respectively. Moreover, the values for the CLint scaled in [6] and in series [11] were less than 8 mL/min/kg and less than 9 mL/min/kg, respectively. Also, in series [19], the Cmax turned out to be 17.3 ng/mL. For the same molecule, the Papp A→B in [8] is 0.36 ×10⁻⁶ cm/s. In series [21], the dose excreted was less than 1%. The same molecule yielded a clearance in series [22] of 56.4 mL/min/kg. For the same molecule, in [23], the Vd was 0.36 L/kg. Also, the bioavailability in [24] stood at 0.469%.

Molecule `CC(C)C[C@@H]1NC(=O)[C@H](Cc2ccc(O)cc2)N(C)C(=O)[C@H]2CCCN2C(=O)[C@H](CC(C)C)NC(=O)[C@H](CC(=O)N2CCOCC2)N(C)C(=O)[C@@H](CC(C)C)N(C)C1=O` (cyclo(L[dNMeL][NMeD](Morpholide)L[dP][NMeY])) yielded a logD in series [4] of 2.78. In [6], the CLint scaled turned out to be 57 mL/min/kg.

In the case of `CC(C)C[C@@H]1NC(=O)[C@H](Cc2ccc(O)cc2)N(C)C(=O)[C@H]2CCCN2C(=O)[C@H](CC(C)C)NC(=O)[C@H](Cc2ccccc2)N(C)C(=O)[C@@H](CC(C)C)N(C)C1=O` (cyclo(L[dNMeL][NMeF]L[dP][NMeY])), in [4], the logD turned out to be 4.46. The CLint scaled in [6] was 170 mL/min/kg.

As for `CC[C@H](C)[C@H]1C(=O)N[C@@H](CC(C)C)C(=O)N2CCC[C@@H]2C(=O)N(C)[C@@H](Cc2ccc(O)cc2)C(=O)N[C@@H](CC(C)C)C(=O)N(C)[C@H](CC(C)C)C(=O)N1C` (cyclo(L[dNMeL][NMeI]L[dP][NMeY])), in series [6], the CLint scaled is more than 300 mL/min/kg.

As for `CC(C)C[C@@H]1NC(=O)[C@H](Cc2ccc(O)cc2)N(C)C(=O)[C@H]2CCCN2C(=O)[C@H](CC(C)C)NC(=O)[C@H](CC(=O)N2CCCCC2)N(C)C(=O)[C@@H](CC(C)C)N(C)C1=O` (cyclo(L[dNMeL][NMeD](Piperidide)L[dP][NMeY])), the logD in series [4] stood at 3.77. In addition, the CLint scaled in series [6] was more than 300 mL/min/kg.

As for `CC(C)C[C@@H]1NC(=O)[C@H](Cc2ccc(O)cc2)N(C)C(=O)[C@H]2CCCN2C(=O)[C@H](CC(C)C)NC(=O)[C@H](CC(C)C)N(C)C(=O)[C@@H](CC(C)C)N(C)C1=O` (cyclo(L[dNMeL][NMeL]L[dP][NMeY])), in series [6], the CLint scaled was 120 mL/min/kg.
